# From PubChem BioAssay
# TRPC6 inh: inhibitors of mouse TRPC6 channel. Q61143. HEK293-TRPC6, membrane potential dye, ACh-evoked depolarization; active compounds read low. B-score at 10 µM. 310,000 tested, 1.1% active. AID 2553;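 active = B-score under library mean minus 3 SD, initial fluorescence not abnormally high, positive integrated signal ratio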;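 note: B-score derived from integrated fluorescence ratio over the kinetic read; more negative B-score means stronger inhibition of depolarization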
# TRPC4 act: activators of mouse TRPC4 channel | Q9QUQ5 | HEK293 TRPC4beta/mu-opioid, Fluo4 calcium fluorescence; active compounds read high | B-score at 10 µM | 310,000 tested, 0.49% active | AID 2237;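 active = B-score above 5 SD of library B-scores, and initial fluorescence ratio not above library mean plus 5 SD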;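 note: positive B-score marks a calcium rise read as TRPC4 activation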
#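 Material: HEK293 stable line with TRPC4beta plus mu-opioid receptor; technique: Fluo4 calcium-sensitive dye fluorescence, kinetic, 1 Hz baseline; timing: Fluo4 dye loading 45 min at room temperature, 110 s recording; controls: assay buffer as low control, maximal DAMGO as high control; read-out: integrated baseline-normalised fluorescence ratio, converted to per-well B score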
# TRPC6 act: mouse TRPC6 channel activation. Q61143. HEK293-TRPC6 membrane potential dye fluorescence; active compounds read high. B-score at 10 µM. 310,000 tested, 0.13% active;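 active = B-score of the integrated fluorescence ratio above library mean plus 3 SD, and starting fluorescence ratio within library mean plus 5 SD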;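 note: higher score means more depolarization so channel activation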
# TRPC4 block: inhibitors of mouse TRPC4 channel; HEK293 TRPC4beta/mu-opioid, DAMGO-evoked Fluo4 calcium flux; active compounds read low; B-score at 10 µM; 300,000 tested, 0.39% active;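 active = B-score over 3 SD under the library average, no early fluorescence shift, positive overall ratio signal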
#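 System: stable TRPC4beta/mu-opioid receptor HEK293 cells; Dosing: single-point compound dosing; Measured by: Fluo4 Ca2+ flux fluorescence; Read-out basis: per-well B score of integrated baseline-normalized Fluo4 ratio.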
# TRPC4 potent: TRPC4 (mouse) allosteric potentiation | Q9QUQ5 | HEK293 TRPC4beta/mu-opioid, DAMGO EC20, Fluo-4 Ca2+ flux; active compounds read high | B-score at 10 µM | 310,000 tested, 0.42% active | AID 2227;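 active = B-score of calcium response area above 5 SD of library B-scores, with initial fluorescence ratio within 5 SD of library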;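 note: B-score of integrated fluorescence ratio over time as area under calcium response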
# TRPC4 spec 2: mouse TRPC4 off-target activity of TRPC6 inhibitors, second screen | shares compounds with TRPC6 inh | HEK293 TRPC4/MOR, membrane potential dye fluorescence; channel activated by saturating DAMGO dose | inhibition, % at 10 µM | 920 tested, 42% active;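 active = compounds whose fluorescence signal differed from control wells by over 3 SD, either direction, in both duplicate plates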
# TRPC4 spec: tests whether TRPC6 inhibitors also affect mouse TRPC4. shares compounds with TRPC6 inh. HEK293 TRPC4/mu-opioid, membrane potential fluorescence. activity change, negative = inhibition, % at 10 µM. 920 tested, 61% active. AID 2777;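 active = rise or fall in signal beyond 3 SD of buffer-only wells in both replicate plates, either sign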;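 note: integrated kinetic ratio of fluorescence range over baseline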
# HEK293 MPD ctr 2-1: second check of TRPC6 inhibitor effects in parental HEK293 cells; parental HEK293 membrane potential dye fluorescence; maximal acetylcholine challenge after compound addition; 920 tested, 31% active; signal change vs control, % at 10 µM; shares compounds with TRPC6 inh; AID 2779;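 active = membrane potential signal moving either way by over 3 SD of the maximum-effect control, in both duplicate plates, meaning non-specific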
# HEK293 MPD ctr-1: checks TRPC6 inhibitor effects in parental HEK293 cells; shares compounds with TRPC6 inh; parental HEK293 membrane potential dye fluorescence; membrane potential signal change, % at 10 µM; 920 tested, 60% active;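 active = membrane potential signal shifting up or down by more than 3 SD of buffer-only wells, on both duplicate plates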
# HEK293 MPD ctr-2: checks TRPC6 modulator effects in parental HEK293 cells. membrane potential signal change, % at 10 µM. shares compounds with TRPC6 inh. 2,400 tested, 51% active. AID 488924. membrane potential dye fluorescence;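 active = membrane potential signal moves up or down beyond 5 SD from buffer-only wells, on both duplicate plates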
# HEK293 MPD ctr 2-2: second counter-screen for TRPC6 modulators: effect in parental HEK293 cells. 2,400 tested, 14% active. AID 488926. inhibition, % at 10 µM. membrane potential dye fluorescence; after compound, maximal acetylcholine stimulation. shares compounds with TRPC6 inh;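 active = membrane potential signal drops by more than 5 SD from the mean control signal, in both duplicate plates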;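 note: plate controls were acetylcholine ECmax control wells for no effect and buffer only wells for full effect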
# TRPC4/MOR mod: tests whether TRPC6 modulators also affect mouse TRPC4; shares compounds with TRPC6 inh; HEK293 TRPC4/mu-opioid, membrane potential fluorescence; percent change from control (negative = decrease, positive = increase), % at 10 µM; 2,400 tested, 69% active; AID 488927;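 active = membrane potential signal moved up or down beyond 5 SD of buffer control wells, in both duplicate plates, actives on both sides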;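 note: plate controls were assay buffer wells for no effect and DAMGO maximal-effect wells for full effect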
# TRPC4/MOR inh 2: second check of whether TRPC6 modulators also affect mouse TRPC4; shares compounds with TRPC6 inh; HEK293 TRPC4/mu-opioid, membrane potential dye fluorescence; stimulated with maximal-effect DAMGO; inhibition, % at 10 µM; 2,400 tested, 55% active; AID 488928;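 active = drop in membrane potential signal beyond 5 SD of the control wells in both duplicate plates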;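 note: TRPC4 counter screen for TRPC6 hits run under conditions tuned for TRPC6 not TRPC4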
# TRPC6 block conf: mouse TRPC6 inhibitor confirmation; shares compounds with TRPC6 inh; HEK293-TRPC6, membrane potential dye, ACh-evoked depolarization; 3,300 tested, 43% active; inhibition, % at 10 µM;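 active = fluorescence ratio falls more than 5 SD below the full-stimulation control mean, in both duplicate runs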;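 note: integrated fluorescence ratio of peak minus minimum over baseline after agonist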
# TRPC6 act confirm: confirmation of mouse TRPC6 activators; shares compounds with TRPC6 inh; HEK293-TRPC6 membrane potential dye fluorescence, FDSS; activation, % at 10 µM; 2,800 tested, 11% active;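 active = ratio signal rise beyond 5 SD above unstimulated control wells' mean, seen in both duplicate runs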;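 note: plate controls were buffer EC0 wells for no effect and acetylcholine ECmax response for full effect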
# * = called active by the depositor; i = inactive; / = no result shown. In the library only some 2.3% were active in any assay of this set; here they are far more common.
SMILES,TRPC6 inh,TRPC4 act,TRPC6 act,TRPC4 block,TRPC4 potent,HEK293 MPD ctr-2,HEK293 MPD ctr 2-2,TRPC4/MOR mod,TRPC4/MOR inh 2,TRPC6 block conf,TRPC6 act confirm,others
COCCCNC(=O)c1cc2c(=O)n3cccc(C)c3nc2n(C(C)C)c1=N,-5*,i,i,i,i,i,67%*,i,30%*,45%*,i,
CC(C)NCC(=O)C12CC3CC(CC(C3)C1)C2,i,i,i,i,i,/,/,/,/,/,/,
COC(=O)c1cc(S(=O)(=O)N(C)c2ccc(C)c(C)c2)c[nH]1,i,i,i,i,i,/,/,/,/,/,/,
C[N+]1(CCOC(=O)C2(c3ccccc3)CCCC2)CCCCC1,-11*,i,i,i,i,/,/,/,/,78%*,i,TRPC4 spec 2=i;TRPC4 spec=i;HEK293 MPD ctr 2-1=-16%*;HEK293 MPD ctr-1=i
c1ccc(CN2CCN(C3=Nc4cccc5cccc3c45)CC2)cc1,-8.2*,i,i,i,i,-191%*,i,-50%*,72%*,68%*,i,
CSc1nnc(-c2sc(-c3ccccc3)nc2C)n1C,i,i,i,i,i,/,/,/,/,/,/,
O=C(O)C1CCCCC1C(=O)Nc1ccc(Cl)cc1Cl (stereo unspecified),i,i,i,i,i,/,/,/,/,/,/,
C/C(=N\NC1=NCCN1)c1ccc(N)c([N+](=O)[O-])c1,-6*,i,i,i,i,i,108%*,i,32%*,48%*,i,
COc1ccc(/C=C/C(=O)N(c2ccccn2)C2CCCCC2)cc1OC,i,i,i,i,i,/,/,/,/,/,/,
COc1ccc2ccccc2c1/C=N/NC(=O)c1cccc(Br)c1,i,i,i,i,i,/,/,/,/,/,/,
COc1cc(/C=N/NC(=O)c2cc(-c3ccccc3)sc2N)cc(OC)c1OC,-5*,i,i,i,i,i,i,i,53%*,44%*,i,
COc1ccc(OCC(=O)NNC(=S)NC(=O)c2ccc([N+](=O)[O-])cc2)cc1,i,i,i,i,i,/,/,/,/,/,/,
COc1cc(CNCCc2ccc(S(N)(=O)=O)cc2)ccc1OCC(=O)NC1CCCCC1,-12*,47*,12*,i,i,i,i,i,i,i,i,
